Assay results taken from ChEMBL document CHEMBL1136727, “Regioselective covalent modification of hemoglobin in search of antisickling agents” (J Med Chem, 2003).
Several values for one entry are separate records, joined by “and”; a condition that tells them apart may be missing. Equal values may be shown once.

Tests used:
[1] = biological target: Hemoglobin subunit alpha (Homo sapiens) (UniProt P69905); experiment: Percent modification of alpha-subunit of human hemoglobin (100 uM) after 3h of incubation
Summary of the method: (§1)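 HbA·CO at 100 μM final (tetramer) reacted with isothiocyanate at a 2:1 compound:Hb molar ratio in 50 mM ammonium acetate, pH 7.3, with 2% DMSO or buffer alone, for 3 h at 37 °C. An aliquot was diluted in acetonitrile/water with 0.2% formic acid and analysed by electrospray MS to give percent modified α- and β-subunit. Some compounds were run in triplicate.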

[2] = biological target: T1, Hemoglobin HbA (Homo sapiens) (UniProt P69905+P68871); experiment: Affinity towards oxygen by hemoglobin after modification by compound; assay type: functional
[3] = biological target: Hemoglobin subunit alpha (Homo sapiens) (UniProt P69905); experiment: Percent modification of human hemoglobin alpha (100 uM) after 3h of incubation; summary of the method: as §1
[4] = biological target: T1, Hemoglobin HbA (Homo sapiens); experiment: Inhibition of sickle hemoglobin aggregation using standard saturation solubility (CSAT) assay; assay type: functional
Summary of the method: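 Saturation solubility (Csat) of deoxy HbS or inhibitor-modified HbS in 50 mM phosphate, pH 7.0. CO is removed by photodissociation under oxygen. HbSO2 at 35 g/dL is deoxygenated on ice with 0.9 M sodium dithionite solution, then centrifuged 1 h at 30 °C. Supernatant Hb is measured spectrophotometrically, and activity is expressed as the solubility increase over the unmodified HbS control.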

[5] = biological target: Hemoglobin subunit alpha (Homo sapiens) (UniProt P69905); experiment: Percent modification of human Hemoglobin alpha (100 uM) after 3h of incubation; summary of the method: as §1
[6] = biological target: Hemoglobin subunit beta (Homo sapiens) (UniProt P68871); experiment: Percent modification of human Hemoglobin beta (100 uM) after 3h of incubation; summary of the method: as §1
[7] = biological target: T1, Hemoglobin HbA (Homo sapiens); experiment: Ratio of compound modified hemoglobin aggregation […]; assay type: functional

Hemoglobin subunit alpha (Homo sapiens), sequence (P69905 whole entry): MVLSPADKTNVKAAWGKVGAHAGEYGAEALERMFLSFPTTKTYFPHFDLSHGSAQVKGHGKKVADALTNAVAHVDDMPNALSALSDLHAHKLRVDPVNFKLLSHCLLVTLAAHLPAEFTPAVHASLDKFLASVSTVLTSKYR
Hemoglobin subunit beta (Homo sapiens), sequence (P68871 2-147 limits assumed): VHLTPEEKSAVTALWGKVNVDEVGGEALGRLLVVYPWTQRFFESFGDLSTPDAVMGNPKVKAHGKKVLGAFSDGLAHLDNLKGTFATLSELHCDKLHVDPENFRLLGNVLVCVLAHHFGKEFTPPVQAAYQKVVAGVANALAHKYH
T1 sequence (P68871 2-147 partner limits assumed): as the sequence (P68871 2-147 limits assumed) above
T1 sequence (P69905 2-142 limits assumed): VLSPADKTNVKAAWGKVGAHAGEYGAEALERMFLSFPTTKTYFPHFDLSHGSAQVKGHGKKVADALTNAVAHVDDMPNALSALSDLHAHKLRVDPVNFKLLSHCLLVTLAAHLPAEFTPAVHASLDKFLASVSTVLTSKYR

SMILES | Modification [1] [%] | Co [2] | Modification [3] | Csat [4] | Modification [5] [%] | Modification [6] | Csat/Co [7]
N#CSc1ccc(CCO)cc1 | 72 | 17 g/dL | 72% | 18.7 g/dL | 66 | 8% and 9% (2×) | 1.1
N#CSCCN1CCCCC1 |  | 16.8 g/dL and 16.4 g/dL and 16.5 g/dL |  | 20.9 g/dL and 20.1 g/dL and 20.5 g/dL |  |  | 1.24 (2×) and 1.23
N#CSc1ccc(CC(=O)O)cc1 |  |  | 42% |  |  | 13% | 
N#CSCCCn1ccnc1 |  | 17 g/dL and 16.2 g/dL and 16.5 g/dL | 7% | 20.6 g/dL and 18.6 g/dL and 19.6 g/dL |  | 13% | 1.21 and 1.15 and 1.18
CN(C)CCCCCSC#N |  | 15.9 g/dL and 15 g/dL and 15.1 g/dL |  | 21.3 g/dL and 20.2 g/dL and 20.7 g/dL |  |  | 1.34 and 1.35 and 1.37
N#CSc1ccc(C(=O)O)c(O)c1 |  |  | 35% |  |  | 3% | 
N#CCCSC#N |  | 16.1 g/dL and 16.3 g/dL and 16.2 g/dL | 10% | 17.4 g/dL and 17.8 g/dL and 17.7 g/dL |  | 21% | 1.08 and 1.1 and 1.09
N#CSc1ccc(O)cc1 |  |  |  |  | 51 | 8% | 
N#CSCc1ccncc1 |  |  | 6% |  |  | 58% | 
CCN(CC)CCSC#N |  | 17 g/dL and 16.2 g/dL and 16.5 g/dL |  | 21 g/dL and 19.8 g/dL and 20.1 g/dL |  |  | 1.24 and 1.22 (2×)
CCN(CC)CCCSC#N |  | 16.1 g/dL and 16.3 g/dL and 16.2 g/dL | 0% | 19.9 g/dL and 19.6 g/dL and 19.7 g/dL |  | 37% | 1.24 and 1.2 and 1.22
N#CSC1CCC(O)CC1 (stereo not given) |  |  | 0% |  |  | 18% | 
N#CSCCc1c[nH]c2ccccc12 |  |  | 7% |  |  | 24% | 
CN(C)CCCCSC#N |  | 15.3 g/dL and 15.6 g/dL and 15.1 g/dL |  | 18.8 g dl-1 and 19.1 g dl-1 (2×) |  |  | 1.23 and 1.22 and 1.27
CCN(CC)CCCCSC#N |  | 15.9 g/dL and 15 g/dL and 15.1 g/dL |  | 20.7 g/dL and 19.1 g/dL and 19.7 g/dL |  |  | 1.3 (2×) and 1.27
CCN(CC)CCCCCSC#N |  | 15.9 g/dL and 15 g/dL and 15.1 g/dL |  | 21.1 g dl-1 and 20.4 g dl-1 (2×) |  |  | 1.33 and 1.36 and 1.35
CN(C)c1ccc(SC#N)cc1 |  | 17 g/dL |  | 18.2 g/dL | 48 | 10% | 1.07
N#CSCCCCCO |  | 17 g/dL |  | 18.8 g/dL |  |  | 1.11
COC(CSC#N)OC |  | 17 g/dL and 16.2 g/dL and 16.5 g/dL | 11% | 18.2 g/dL and 17.4 g/dL and 17.3 g/dL |  | 33% | 1.07 (2×) and 1.04
N#CSCCCN1CCCC1=O |  |  | 0% |  |  | 24% | 
CCN(CC)CCNC(=O)c1ccc(SC#N)cc1 |  |  | 36% and 42% |  | 40 | 17% and 16% and 15% | 
